In ChEMBL document CHEMBL5252523, “Searching for New Leads for Tuberculosis: Design, Synthesis, and Biological Evaluation of Novel 2-Quinolin-4-yloxyacetamides” (J Med Chem, 2016):
Converted amounts (≈) assume the structure as drawn.

System: not listed separately
Experiment: Cytotoxicity against human HepG2 cells assessed as cell growth inhibition incubated for 48 hrs by CellTiter-Glo reagent based analysis
Assay type: toxicity
Conditions: not given
Summary of the method: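 HepG2 cells kept in Eagle's MEM with 10% heat-inactivated FBS, 1% NEAA and penicillin/streptomycin, seeded at ~3000 cells/well onto pre-dispensed compound. Incubation was 48 h at 37 °C, 5% CO2. Plates were equilibrated to room temperature, CellTiter-Glo was added, and ATP luminescence was read after 10 min as the viability read-out.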

Compound | IC50 at 48 h
COc1ccc2nc(C)cc(OCC(=O)Nc3ccccc3)c2c1 | 39.8 µM
COc1cccc(NC(=O)COc2cc(C)nc3ccc(OC)cc23)c1 | > 100 µM
COc1ccc2nc(C)cc(NC(=O)C(=O)Nc3cc(C)cc(C)c3)c2c1 | > 100 µM
COc1ccc2nc(C)cc(OCC(=O)NC3CONC3=O)c2c1 (stereo not drawn) | > 100 µM
COc1cc2nc(C)cc(OCC(=O)Nc3cc(C)cc(C)c3)c2cc1OC | 10 µM
COc1ccc2nc(C)c(NC(=O)C(=O)Nc3cc(C)cc(C)c3)c(O)c2c1 | > 100 µM
COc1ccc2nc(C)cc(OCC(=O)Nc3nc(C)c(C)s3)c2c1 | > 100 µM
COc1ccc2nc(C)cc(OCc3nc4ccccc4[nH]3)c2c1 | > 100 µM
COc1ccc2nc(C)cc(OCc3ccc4ccccc4n3)c2c1 | 31.6 µM
COc1ccc2nc(C)cc(OCC(=O)Nc3ccc(Cl)c(C(F)(F)F)c3)c2c1 | 79.4 µM
COc1ccc2nc(C)cc(OCC(=O)Nc3cc(C)c(OC)c(C)c3)c2c1 | 7.94 µM
COc1ccc2nc(C)cc(OCC(=O)Nc3c(C)cccc3C)c2c1 | > 100 µM
COc1ccc2nc(C)cc(OC(C(=O)Nc3cc(C)cc(C)c3)c3ccccc3)c2c1 (stereo not drawn) | > 100 µM
Cc1cc(C)cc(NC(=O)COc2cc(C)nc3ccc(C(F)(F)F)cc23)c1 | > 100 µM
Cc1cc(C)cc(NC(=O)COc2cc(C(F)(F)F)nc3cc4c(cc23)OCO4)c1 | > 100 µM
COc1ccc2nc(C)cc(OCC(=O)Nc3ccc(Br)c(C)c3)c2c1 | 15.8 µM
COc1ccc2nc(C)cc(NCC(=O)Nc3cc(C)cc(C)c3)c2c1 | 6.31 µM
Cc1cc(C)cc(NC(=O)COc2cc(C(F)(F)F)nc3ccc(OC(F)(F)F)cc23)c1 | > 100 µM
Cc1cc(C)cc(NC(=O)COc2cc(C)nc3ccc(OC(F)(F)F)cc23)c1 | > 100 µM
Cc1cc(C)cc(NC(=O)COc2cc(C)nc3ccc(F)cc23)c1 | 63.1 µM
COc1ccc2nc(C)cc(OCC(=O)Nc3nccs3)c2c1 | > 100 µM
COc1ccc2nc(C(F)(F)F)cc(OCC(=O)Nc3cc(C)cc(C)c3)c2c1 | > 100 µM
COc1ccc2nc(C)cc(OCC(=O)Nc3ccc(S(=O)(=O)Nc4cc(C)on4)cc3)c2c1 | > 100 µM

System: not listed separately
Experiment: Artificial membrane permeability of the compound incubated for 3 hrs by HPLC analysis
Assay type: ADME
Conditions: PAMPA, read-out: permeability

Compound | Papp at 3 h
COc1ccc2nc(C)cc(OCC(=O)Nc3ccccc3)c2c1 | 37 ×10⁻⁶ cm/s
COc1cccc(NC(=O)COc2cc(C)nc3ccc(OC)cc23)c1 | 47 ×10⁻⁶ cm/s
COc1ccc2nc(C)cc(OCC(=O)NC3CONC3=O)c2c1 (stereo not drawn) | < 1 ×10⁻⁶ cm/s
COc1cc2nc(C)cc(OCC(=O)Nc3cc(C)cc(C)c3)c2cc1OC | 60.5 ×10⁻⁶ cm/s
COc1ccc2nc(C)cc(OCC(=O)Nc3nc(C)c(C)s3)c2c1 | 44 ×10⁻⁶ cm/s
COc1ccc2nc(C)cc(OCc3ccc4ccccc4n3)c2c1 | 47 ×10⁻⁶ cm/s
COc1ccc2nc(C)cc(OCC(=O)Nc3cc(C)c(OC)c(C)c3)c2c1 | 32 ×10⁻⁶ cm/s
COc1ccc2nc(C)cc(OCC(=O)Nc3c(C)cccc3C)c2c1 | 63 ×10⁻⁶ cm/s
COc1ccc2nc(C)cc(OC(C(=O)Nc3cc(C)cc(C)c3)c3ccccc3)c2c1 (stereo not drawn) | < 3 ×10⁻⁶ cm/s
Cc1cc(C)cc(NC(=O)COc2cc(C)nc3ccc(C(F)(F)F)cc23)c1 | < 3 ×10⁻⁶ cm/s
Cc1cc(C)cc(NC(=O)COc2cc(C(F)(F)F)nc3cc4c(cc23)OCO4)c1 | < 3 ×10⁻⁶ cm/s
COc1ccc2nc(C)cc(NCC(=O)Nc3cc(C)cc(C)c3)c2c1 | 31 ×10⁻⁶ cm/s
Cc1cc(C)cc(NC(=O)COc2cc(C(F)(F)F)nc3ccc(OC(F)(F)F)cc23)c1 | < 0.3 ×10⁻⁶ cm/s
Cc1cc(C)cc(NC(=O)COc2cc(C)nc3ccc(OC(F)(F)F)cc23)c1 | < 3 ×10⁻⁶ cm/s
Cc1cc(C)cc(NC(=O)COc2cc(C)nc3ccc(F)cc23)c1 | 31 ×10⁻⁶ cm/s
COc1ccc2nc(C)cc(OCC(=O)Nc3nccs3)c2c1 | 112 ×10⁻⁶ cm/s
COc1ccc2nc(C(F)(F)F)cc(OCC(=O)Nc3cc(C)cc(C)c3)c2c1 | < 1 ×10⁻⁶ cm/s
COc1ccc2nc(C)cc(OCC(=O)Nc3ccc(S(=O)(=O)Nc4cc(C)on4)cc3)c2c1 | 1.5 ×10⁻⁶ cm/s

System: not listed separately
Experiment: Kinetic aqueous solubility of compound in phosphate buffer at pH 7.4 incubated for 1 hrs by CLND assay
Assay type: physicochemical
Conditions: read-out: Kinetic_solubility

Compound | solubility kinetic at 1 h
COc1ccc2nc(C)cc(OCC(=O)Nc3ccccc3)c2c1 | 63 µM (≈ 20.3 µg/mL)
COc1cccc(NC(=O)COc2cc(C)nc3ccc(OC)cc23)c1 | 35 µM (≈ 12.3 µg/mL)
COc1ccc2nc(C)cc(NC(=O)C(=O)Nc3cc(C)cc(C)c3)c2c1 | 10 µM (≈ 3.63 µg/mL)
COc1ccc2nc(C)cc(OCC(=O)NC3CONC3=O)c2c1 (stereo not drawn) | ≥ 166 µM
COc1ccc2nc(C)c(NC(=O)C(=O)Nc3cc(C)cc(C)c3)c(O)c2c1 | 10 µM (≈ 3.79 µg/mL)
COc1ccc2nc(C)cc(OCC(=O)Nc3nc(C)c(C)s3)c2c1 | 31.5 µM (≈ 11.3 µg/mL)
COc1ccc2nc(C)cc(OCc3nc4ccccc4[nH]3)c2c1 | 13 µM (≈ 4.15 µg/mL)
COc1ccc2nc(C)cc(OCc3ccc4ccccc4n3)c2c1 | 21 µM (≈ 6.94 µg/mL)
COc1ccc2nc(C)cc(OCC(=O)Nc3ccc(Cl)c(C(F)(F)F)c3)c2c1 | 17 µM (≈ 7.22 µg/mL)
COc1ccc2nc(C)cc(OCC(=O)Nc3cc(C)c(OC)c(C)c3)c2c1 | 17 µM (≈ 6.47 µg/mL)
COc1ccc2nc(C)cc(OCC(=O)Nc3c(C)cccc3C)c2c1 | 112 µM (≈ 39.2 µg/mL)
COc1ccc2nc(C)cc(OC(C(=O)Nc3cc(C)cc(C)c3)c3ccccc3)c2c1 (stereo not drawn) | 2 µM (≈ 0.853 µg/mL)
Cc1cc(C)cc(NC(=O)COc2cc(C)nc3ccc(C(F)(F)F)cc23)c1 | 10 µM (≈ 3.88 µg/mL)
Cc1cc(C)cc(NC(=O)COc2cc(C(F)(F)F)nc3cc4c(cc23)OCO4)c1 | < 1 µM
COc1ccc2nc(C)cc(OCC(=O)Nc3ccc(Br)c(C)c3)c2c1 | < 1 µM
COc1ccc2nc(C)cc(NCC(=O)Nc3cc(C)cc(C)c3)c2c1 | 204 µM (≈ 71.3 µg/mL)
Cc1cc(C)cc(NC(=O)COc2cc(C(F)(F)F)nc3ccc(OC(F)(F)F)cc23)c1 | 34 µM (≈ 15.6 µg/mL)
Cc1cc(C)cc(NC(=O)COc2cc(C)nc3ccc(F)cc23)c1 | 28 µM (≈ 9.47 µg/mL)
COc1ccc2nc(C)cc(OCC(=O)Nc3nccs3)c2c1 | 54 µM (≈ 17.8 µg/mL)
COc1ccc2nc(C(F)(F)F)cc(OCC(=O)Nc3cc(C)cc(C)c3)c2c1 | 15 µM (≈ 6.07 µg/mL)
COc1ccc2nc(C)cc(OCC(=O)Nc3ccc(S(=O)(=O)Nc4cc(C)on4)cc3)c2c1 | ≥ 381 µM

System: Mycobacterium tuberculosis
Experiment: Antimycobacterial activity against Mycobacterium tuberculosis H37Rv ATCC 25618 assessed as inhibition of microbial growth incubated for 6 days by resazurin based assay
Assay type: functional
Conditions: H37Rv ATCC 25618, 144 h, time 6 day
Summary of the method: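 Ten two-fold dilutions made in neat DMSO, tested in Middlebrook 7H9 with the H37Rv inoculum. Controls: isoniazid from 4 μg/ml as positive control; rifampicin 1 μM as no-growth control. Plates sat sealed at 37 °C without shaking for 6 days.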

Compound | MIC
COc1ccc2nc(C)cc(OCC(=O)Nc3ccccc3)c2c1 | 2 µM
COc1cccc(NC(=O)COc2cc(C)nc3ccc(OC)cc23)c1 | 6.4 µM
COc1ccc2nc(C)cc(NC(=O)C(=O)Nc3cc(C)cc(C)c3)c2c1 | > 125 µM
COc1ccc2nc(C)cc(OCC(=O)NC3CONC3=O)c2c1 (stereo not drawn) | > 125 µM
COc1cc2nc(C)cc(OCC(=O)Nc3cc(C)cc(C)c3)c2cc1OC | > 250 µM
COc1ccc2nc(C)c(NC(=O)C(=O)Nc3cc(C)cc(C)c3)c(O)c2c1 | > 125 µM
COc1ccc2nc(C)cc(OCC(=O)Nc3nc(C)c(C)s3)c2c1 | 62 µM
COc1ccc2nc(C)cc(OCc3nc4ccccc4[nH]3)c2c1 | 16 µM
COc1ccc2nc(C)cc(OCc3ccc4ccccc4n3)c2c1 | 32 µM
COc1ccc2nc(C)cc(OCC(=O)Nc3ccc(Cl)c(C(F)(F)F)c3)c2c1 | 47 µM
COc1ccc2nc(C)cc(OCC(=O)Nc3cc(C)c(OC)c(C)c3)c2c1 | 1 µM
COc1ccc2nc(C)cc(OCC(=O)Nc3c(C)cccc3C)c2c1 | 125 µM
COc1ccc2nc(C)cc(OC(C(=O)Nc3cc(C)cc(C)c3)c3ccccc3)c2c1 (stereo not drawn) | > 125 µM
Cc1cc(C)cc(NC(=O)COc2cc(C)nc3ccc(C(F)(F)F)cc23)c1 | > 250 µM
Cc1cc(C)cc(NC(=O)COc2cc(C(F)(F)F)nc3cc4c(cc23)OCO4)c1 | > 250 µM
COc1ccc2nc(C)cc(OCC(=O)Nc3ccc(Br)c(C)c3)c2c1 | 3.9 µM
COc1ccc2nc(C)cc(NCC(=O)Nc3cc(C)cc(C)c3)c2c1 | 47 µM
Cc1cc(C)cc(NC(=O)COc2cc(C(F)(F)F)nc3ccc(OC(F)(F)F)cc23)c1 | > 250 µM
Cc1cc(C)cc(NC(=O)COc2cc(C)nc3ccc(OC(F)(F)F)cc23)c1 | > 250 µM
Cc1cc(C)cc(NC(=O)COc2cc(C)nc3ccc(F)cc23)c1 | 15.6 µM
COc1ccc2nc(C)cc(OCC(=O)Nc3nccs3)c2c1 | > 250 µM
COc1ccc2nc(C(F)(F)F)cc(OCC(=O)Nc3cc(C)cc(C)c3)c2c1 | > 250 µM
COc1ccc2nc(C)cc(OCC(=O)Nc3ccc(S(=O)(=O)Nc4cc(C)on4)cc3)c2c1 | 125 µM

System: not listed separately
Experiment: Chromatographic hydrophobicity index, log D of the compound in phosphate buffer at pH 7.4 by UV-HPLC analysis
Assay type: physicochemical
Conditions: not given

Compound | chromatographic logD
COc1ccc2nc(C)cc(OCC(=O)Nc3ccccc3)c2c1 | 4.28
COc1cccc(NC(=O)COc2cc(C)nc3ccc(OC)cc23)c1 | 4.49
COc1ccc2nc(C)cc(NC(=O)C(=O)Nc3cc(C)cc(C)c3)c2c1 | 6.47
COc1ccc2nc(C)cc(OCC(=O)NC3CONC3=O)c2c1 (stereo not drawn) | 0.79
COc1cc2nc(C)cc(OCC(=O)Nc3cc(C)cc(C)c3)c2cc1OC | 4.84
COc1ccc2nc(C)c(NC(=O)C(=O)Nc3cc(C)cc(C)c3)c(O)c2c1 | 3.76
COc1ccc2nc(C)cc(OCC(=O)Nc3nc(C)c(C)s3)c2c1 | 4.24
COc1ccc2nc(C)cc(OCc3nc4ccccc4[nH]3)c2c1 | 3.59
COc1ccc2nc(C)cc(OCc3ccc4ccccc4n3)c2c1 | 5.48
COc1ccc2nc(C)cc(OCC(=O)Nc3ccc(Cl)c(C(F)(F)F)c3)c2c1 | 6.22
COc1ccc2nc(C)cc(OCC(=O)Nc3cc(C)c(OC)c(C)c3)c2c1 | 4.99
COc1ccc2nc(C)cc(OCC(=O)Nc3c(C)cccc3C)c2c1 | 4.55
COc1ccc2nc(C)cc(OC(C(=O)Nc3cc(C)cc(C)c3)c3ccccc3)c2c1 (stereo not drawn) | 7.13
Cc1cc(C)cc(NC(=O)COc2cc(C)nc3ccc(C(F)(F)F)cc23)c1 | 6.67
Cc1cc(C)cc(NC(=O)COc2cc(C(F)(F)F)nc3cc4c(cc23)OCO4)c1 | 6.73
COc1ccc2nc(C)cc(OCC(=O)Nc3ccc(Br)c(C)c3)c2c1 | 5.95
COc1ccc2nc(C)cc(NCC(=O)Nc3cc(C)cc(C)c3)c2c1 | 3.59
Cc1cc(C)cc(NC(=O)COc2cc(C(F)(F)F)nc3ccc(OC(F)(F)F)cc23)c1 | 7.96
Cc1cc(C)cc(NC(=O)COc2cc(C)nc3ccc(OC(F)(F)F)cc23)c1 | 6.79
Cc1cc(C)cc(NC(=O)COc2cc(C)nc3ccc(F)cc23)c1 | 5.79
COc1ccc2nc(C)cc(OCC(=O)Nc3nccs3)c2c1 | 3.2
COc1ccc2nc(C(F)(F)F)cc(OCC(=O)Nc3cc(C)cc(C)c3)c2c1 | 7.02
COc1ccc2nc(C)cc(OCC(=O)Nc3ccc(S(=O)(=O)Nc4cc(C)on4)cc3)c2c1 | 2.2
